# Measurements gathered from unrelated publications.
# Each line is one published result; the experiments were not run side by side.
# Target: Tyrosine-protein kinase ABL2 (ABL2, Homo sapiens, UniProt P42684)
SMILES,test,conditions,remaining binding [%]
CNC(=O)c1cc(Oc2ccc(NC(=O)Nc3ccc(Cl)c(C(F)(F)F)c3)cc2)ccn1,"cell-free assay, competition with immobilised ligand",0.1 µM,97
C=CC(=O)N1CCC(C(=O)NCC(=O)N2CCN(c3nc(-c4cnc(N)nc4C(F)F)nc(N4CCOCC4)n3)CC2)CC1,"binding, competition with immobilised ligand",1 µM,91
N#CC1(c2ccccn2)CCN(Cc2cc(C(=O)N3CCCC3)c(=O)n3ccccc23)CC1,"cell-free assay, competition with immobilised ligand",1 µM,100
CN(CCCC(F)(F)F)c1nccc(-c2cnn3ncccc23)n1,binding,1 µM,93
O=C(NCCCN1CCOCC1)c1ccc(Nc2ncc(Cl)c(-c3ccc(Cl)s3)n2)cc1,"binding, competition with immobilised ligand",1 µM,67
COc1ccnn2ncc(-c3ccnc(N(C)C)n3)c12,binding,1 µM,86
O=C(NCC1CCOCC1)c1n[nH]cc1NC(=O)c1c(F)cccc1F,"binding, competition with immobilised ligand",1 µM,100
Cn1nc(C(F)(F)F)cc1-c1cnc(N2CCc3cc(S(=O)(=O)Nc4c(F)cc(Cl)cc4F)cc(N4CCCC4=O)c32)nc1,"cell-free assay, competition with immobilised ligand",1 µM,100
CN1CC[C@H](c2c(O)cc(O)c3c(=O)cc(-c4ccccc4Cl)oc23)[C@H](O)C1,"cell-free assay, competition with immobilised ligand",0.1 µM,100
CN(C)c1nccc(-c2cnn3ncccc23)n1,binding,1 µM,99
COc1ncc2cc3ccccc3nc2c1C#N,"cell-free assay, competition with immobilised ligand",5 µM,96
O=C(NCc1ncc(C(F)(F)F)cc1Cl)c1ccc2c(c1)C1(CCS(=O)(=O)CC1)[C@@H](C1CC1)N2S(=O)(=O)c1ccc(F)cc1,"cell-free assay, competition with immobilised ligand",1 µM,100
CN(c1nccc(-c2cnn3ncccc23)n1)C1CC1,binding,1 µM,99
COc1cnc(Nc2cccc(S(N)(=O)=O)c2)nc1N1CCN(c2ccccc2)C(=O)C1,"binding, competition with immobilised ligand",1 µM,100
CCN(CC)CCNC(=O)c1c(C)[nH]c(/C=C2\C(=O)Nc3ccc(F)cc32)c1C,"cell-free assay, competition with immobilised ligand",10 µM,51
CNC(=O)Nc1ccc2c(c1)[C@@]1(CC2)OC(=O)N(CC(=O)N(Cc2ccc(F)cc2)[C@@H](C)C(F)(F)F)C1=O,"cell-free assay, competition with immobilised ligand",1 µM,84
CCN(CC)Cc1cc(Nc2ccnc3cc(Cl)ccc23)ccc1O,"cell-free assay, competition with immobilised ligand",0.1 µM,97
CS(=O)(=O)c1cc(C2(NC(=O)c3cncc4c3cnn4-c3ccc(F)cc3)CC2)ccn1,"cell-free assay, competition with immobilised ligand",1 µM,95
Cc1c(-c2ccccc2)oc2c(C(=O)OCCN3CCCCC3)cccc2c1=O,"cell-free assay, competition with immobilised ligand",0.1 µM,100
O=C(Nc1ccc(Oc2ccc(F)cc2)cc1)N1CCc2ncccc2[C@H]1c1ccc(F)cc1,"cell-free assay, competition with immobilised ligand",1 µM,88
